Test results taken from ChEMBL document CHEMBL4402603, “Structure-Activity Relationship of SPOP Inhibitors against Kidney Cancer” (J Med Chem, 2020).
pIC50: −log10 of the molar value. Activity calls are given as the source filed them. The calls are words filed in the database; no cut-off is given here.

How the values were obtained:
[1] = target: Speckle-type POZ protein (Homo sapiens) (UniProt O43791); test: Inhibition of SPOP signalling in human OS-RC2 cells assessed as accumulation of DUSP7 incubated for 12 hrs by Western blot analysis; format: cell-based
Procedure, shortened: (§1)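 Cells exposed 12 hr to inhibitor at graded concentrations, RIPA lysates normalized by BCA. 12% SDS-PAGE, nitrocellulose transfer, milk block, primary antibody at 4 °C overnight, HRP secondary, ECL. GAPDH loading control.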

[2] = target: Speckle-type POZ protein (Homo sapiens) (UniProt O43791); test: Inhibition of SPOP signalling in human A498 cells assessed as reduction in ERK phosphorylation at 0.5 to 10 uM incubated for 12 hrs by Western blot analysis; format: cell-based; procedure, shortened: as §1
[3] = target: Speckle-type POZ protein (Homo sapiens) (UniProt O43791); test: Inhibition of SPOP signalling in human OS-RC2 cells assessed as accumulation of PTEN incubated for 12 hrs by Western blot analysis; format: cell-based
Procedure, shortened: (§2)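 Cells treated with SPOP inhibitor at different concentrations for 12 hr, lysed in RIPA, protein by BCA. Samples run on 12% SDS-PAGE, blotted to nitrocellulose, primary antibody overnight at 4 °C, HRP secondary, ECL detection. GAPDH loading control. Triplicate experiments.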

[4] = target: T1, Speckle-type POZ protein/PTEN (Homo sapiens) (UniProt P60484+O43791); test: Inhibition of SPOP/PTEN interaction in human OS-RC2 cells assessed as increase in SPOP level at 1 to 50 uM incubated for 20 mins by DARTS based Western blot analysis; format: cell-based
Procedure, shortened: (§3)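 DARTS. Lysates of 1×10⁶ cells in TNC buffer, 120 μg per tube, incubated with compound at 0, 1, 5, 10 or 50 μM for 20 min at rt. Pronase digestion 10 min at rt (1:1000 for A498, 1:2000 for OS-RC-2), stopped with protease inhibitors, then SPOP western blot. Triplicate experiments.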

A549 = test: Cytotoxicity against human A549 cells assessed as reduction in cell viability incubated for 72 hrs by MTT assay; format: cell-based; details: A549, 72 h
Procedure, shortened: (§4)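 Cells maintained in DMEM/10% FBS at 37 °C, 5% CO2. Cell proliferation quantified by MTT after 72 hr compound exposure, A490 read. Untreated cells = 100%. Mean ± SD, n = 3.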

[5] = Selectivity index, ratio of IC50 for human A549 to IC50 for human A498 cells
[6] = target: Speckle-type POZ protein (Homo sapiens) (UniProt O43791); test: Inhibition of SPOP signalling in human A498 cells assessed as effect on total ERK level at 0.5 to 10 uM incubated for 12 hrs by Western blot analysis; format: cell-based; procedure, shortened: as §1
A498 [7] = test: Inhibition of colony formation in human A498 cells at 1 to 5 uM incubated for 12 days by crystal violet dye based assay; format: functional, cell-based
Procedure, shortened: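 Cells seeded at 1,000/well, grown 12 days at 37 °C, 5% CO2, medium renewed every 3 days. Fixed with 10% acetic acid/10% methanol for 15 min, stained with 1% crystal violet for 10 min.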

[8] = target: Speckle-type POZ protein (Homo sapiens) (UniProt O43791); test: Binding affinity to recombinant N-terminal GST/His-tagged SPOP (unknown origin) MATH binding domain expressed in Escherichia coli BL21 (DE3) assessed as change in melting temperature at 5 fold compound by SYPRO Orange dye based differential scanning fluorimetry (reference value: -1.7 degreeC)
[9] = target: Speckle-type POZ protein (Homo sapiens) (UniProt O43791); test: Inhibition of SPOP signalling in human A498 cells assessed as accumulation of PTEN incubated for 12 hrs by Western blot analysis; format: cell-based; procedure, shortened: as §2
A498 [10] = test: Antiproliferative activity against human A498 cells assessed as reduction in cell viability incubated for 72 hrs by MTT assay; format: functional, cell-based; details: A498, 72 h
Procedure, shortened: (§5)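 MTT read-out. Cells seeded at 1,000-2,200/well, grown 12 hr at 37 °C before compound, then exposed 72 hr. MTT for 4 hr, formazan dissolved in DMSO, A490 read. Untreated cells = 100% proliferation. IC50 quantitated; mean ± SD, n = 3.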

OS-RC-2 [11] = test: Antiproliferative activity against human OS-RC2 cells assessed as reduction in cell viability incubated for 72 hrs by MTT assay; format: functional, cell-based; details: OS-RC-2, 72 h; procedure, shortened: as §5
[12] = target: Speckle-type POZ protein (Homo sapiens) (UniProt O43791); test: Inhibition of SPOP signalling in human OS-RC2 cells assessed as effect on total AKT level at 0.5 to 15 uM incubated for 12 hrs by Western blot analysis; format: cell-based; procedure, shortened: as §1
OS-RC-2 [13] = test: Antiproliferative activity against human OS-RC2 cells assessed as reduction in cell viability at 30 uM incubated for 72 hrs by MTT assay relative to control; format: functional; details: OS-RC-2, 72 h
Procedure, shortened: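 MTT read-out. Cells seeded at 1,000-2,200/well, grown 12 hr at 37 °C, then compound added for 72 hr. MTT for 4 hr, formazan dissolved in DMSO, absorbance at 490 nm. Untreated-cell OD taken as 100% proliferation; inhibition reported at 30 μM.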

Hs 766 = test: Cytotoxicity against human Hs766T cells assessed as reduction in cell viability incubated for 72 hrs by MTT assay; format: cell-based; details: Hs 766, 72 h; procedure, shortened: as §4
[14] = target: Speckle-type POZ protein (Homo sapiens) (UniProt O43791); test: Inhibition of SPOP signalling in human OS-RC2 cells assessed as effect of DUSP7 mRNA expression at 1 to 10 uM incubated for 12 hrs by qRT-PCR analysis; format: cell-based
[15] = target: Speckle-type POZ protein (Homo sapiens) (UniProt O43791); test: Inhibition of SPOP signalling in human A498 cells assessed as effect on total AKT level at 0.5 to 10 uM incubated for 12 hrs by Western blot analysis; format: cell-based; procedure, shortened: as §1
[16] = target: Speckle-type POZ protein (Homo sapiens) (UniProt O43791); test: Inhibition of SPOP signalling in human A498 cells assessed as accumulation of DUSP7 incubated for 12 hrs by Western blot analysis; format: cell-based; procedure, shortened: as §1
U-251 = test: Cytotoxicity against human U251 cells assessed as reduction in cell viability incubated for 72 hrs by MTT assay; format: cell-based; details: U-251, 72 h; procedure, shortened: as §4
[17] = target: Speckle-type POZ protein (Homo sapiens) (UniProt O43791); test: Binding affinity to recombinant N-terminal GST/His-tagged SPOP (unknown origin) MATH binding domain expressed in Escherichia coli BL21 (DE3) assessed as change in melting temperature at 1 fold compound by SYPRO Orange dye based differential scanning fluorimetry (reference value: -1.7 degreeC)
[18] = target: T1, Speckle-type POZ protein/PTEN (Homo sapiens); test: Inhibition of SPOP/PTEN interaction in human A498 cells assessed as increase in SPOP level at 1 to 50 uM incubated for 20 mins by DARTS based Western blot analysis; format: cell-based; procedure, shortened: as §3
[19] = target: Speckle-type POZ protein (Homo sapiens) (UniProt O43791); test: Binding affinity to recombinant N-terminal GST/His-tagged MATH binding domain SPOP (unknown origin) expressed in Escherichia coli BL21 (DE3) assessed as change in melting temperature at 20 fold compound incubated for 15 mins by nano differential scanning fluorimetry (reference value: -3.8 degreeC)
[20] = target: Speckle-type POZ protein (Homo sapiens) (UniProt O43791); test: Inhibition of SPOP in HEK293T cells assessed as reduction in cell viability incubated for 72 hrs by MTT assay; format: cell-based
[21] = Selectivity index, ratio of IC50 for human Hs766T to IC50 for human A498 cells
[22] = Selectivity index, ratio of IC50 for human H1299 to IC50 for human A498 cells
[23] = target: Speckle-type POZ protein (Homo sapiens) (UniProt O43791); test: Inhibition of SPOP signalling in human OS-RC2 cells assessed as effect of PTEN mRNA expression at 1 to 10 uM incubated for 12 hrs by qRT-PCR analysis; format: cell-based
[24] = target: Speckle-type POZ protein (Homo sapiens) (UniProt O43791); test: Inhibition of SPOP signalling in human OS-RC2 cells assessed as reduction in AKT phosphorylation at 0.5 to 15 uM incubated for 12 hrs by Western blot analysis; format: cell-based; procedure, shortened: as §1

Chain of Speckle-type POZ protein (Homo sapiens) (O43791 whole entry, the tested form may be a part): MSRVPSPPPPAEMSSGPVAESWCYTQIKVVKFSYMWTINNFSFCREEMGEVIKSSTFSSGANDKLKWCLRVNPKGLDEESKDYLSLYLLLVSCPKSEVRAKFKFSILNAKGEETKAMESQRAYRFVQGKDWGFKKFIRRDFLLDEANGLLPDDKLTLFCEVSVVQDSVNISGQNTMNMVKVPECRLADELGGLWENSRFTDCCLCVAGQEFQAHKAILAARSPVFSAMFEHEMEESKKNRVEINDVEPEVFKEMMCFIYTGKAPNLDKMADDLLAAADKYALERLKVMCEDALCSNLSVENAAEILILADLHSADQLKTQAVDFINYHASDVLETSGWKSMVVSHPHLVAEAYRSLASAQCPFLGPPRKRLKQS
T1 sequence (O43791 whole entry, looked up): as the sequence (O43791 whole entry, the tested form may be a part) above
T1 sequence (P60484 whole entry, looked up): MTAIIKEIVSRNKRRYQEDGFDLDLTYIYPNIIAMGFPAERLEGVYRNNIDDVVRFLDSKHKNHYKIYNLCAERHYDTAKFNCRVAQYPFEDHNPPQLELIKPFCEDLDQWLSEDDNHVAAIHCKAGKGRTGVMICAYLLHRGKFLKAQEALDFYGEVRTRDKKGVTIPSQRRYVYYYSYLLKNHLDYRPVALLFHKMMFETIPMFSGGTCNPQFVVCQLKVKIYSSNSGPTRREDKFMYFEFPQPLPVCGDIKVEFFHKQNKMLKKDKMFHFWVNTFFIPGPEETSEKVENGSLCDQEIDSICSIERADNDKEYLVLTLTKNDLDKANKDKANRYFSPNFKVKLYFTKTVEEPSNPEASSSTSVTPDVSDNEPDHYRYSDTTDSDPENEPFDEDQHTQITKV

## Cc1cccn2c(=O)c3cc(C(=O)NCCN4CCN(C)CC4)c(=N)n(CCc4cccs4)c3nc12
[1]
  inhibition: Dose-dependent effect
[2]
  inhibition: Active
[3]
  inhibition: Dose-dependent effect
[4]
  inhibition: Active
A549
  pIC50: 4.79
[5]
  Ratio IC50: >5
[6]
  inhibition: inactive
A498 [7]
  inhibition: Active
[8]
  ΔTm: 3.7 °C
[9]
  inhibition: Dose-dependent effect
A498 [10]
  pIC50: 5.68
OS-RC-2 [11]
  pIC50: 5.46
[12]
  inhibition: inactive
OS-RC-2 [13]
  inhibition at 30 µM: 90%
Hs 766
  pIC50: 4.84
[14]
  inhibition: inactive
[15]
  inhibition: inactive
[16]
  inhibition: Dose-dependent effect
U-251
  pIC50: 4.99
[17]
  ΔTm: 2.7 °C
[18]
  inhibition: Active
[19]
  ΔTm: 3.5 °C
[20]
  inhibition: Active
[21]
  Ratio IC50: >5
[22]
  Ratio IC50: >5
[23]
  inhibition: inactive
[24]
  inhibition: Active
